Data reported in paper PMC6512341 (ACS chemical neuroscience, 2018).

Key:
[1] = tested on: HDAC6; conditions: cited from earlier work; for activity against HDAC6 (in words) / selectivity over HDAC1 (in words): Figure 1a
[2] = tested on: acetylated α-tubulin; assay: α-Tubulin acetylation studies in HEK293 cells; type: cell-based; conditions: tested at 0.01, 0.1, 1, and 10 μM
Summary of the method: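 HEK293 cells plated 24 h ahead and treated at 70% confluency with 10 nM–10 µM. Lysed in MPER with protease inhibitors; 2 µg protein boiled, run on 12% gel, transferred to PVDF. Blocked in 5% milk/TBST; anti-acetyl-tubulin 1:3000 overnight at 4 °C, then HRP secondary 1:5000; ECL. Reprobed for total α-tubulin at 1:1000. Densitometric ratio normalized to 10 µM reference HDAC6 inhibitor; n = 3–4; one-way ANOVA vs vehicle.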

[3] = tested on: MDCK-MDR1 cell line; assay: Permeability studies in MDCK-MDR1 cells; type: in vitro ADME; conditions: MDCK-MDR1 cell line
[4] = tested on: MDR1 (P-gp); assay: Permeability studies in MDCK-MDR1 cells; type: in vitro ADME; conditions: dog, MDCK-MDR1, efflux ratio, MDCK-MDR1 cell line
[5] = tested on: MDR1; assay: Permeability studies in MDCK-MDR1 cells; type: in vitro ADME; conditions: dog, MDCK-MDR1

| Compound | efflux ratio [3] | efflux ratio at 2 h [4] | Papp A→B at 2 h [5] [×10⁻⁶ cm/s] | Papp B→A at 2 h [5] [×10⁻⁶ cm/s] | concentration at which acetylated α-tubulin levels are elevated [2] [µM] | also measured |
| --- | --- | --- | --- | --- | --- | --- |
| O=C(NO)c1ccccc1 [Compound 1, phenylhydroxamate, reference compound] |  |  |  |  |  | selectivity over class I HDACs [1]: more than 10 fold; IC50 ([1]; read-out: IC50 against HDAC6): 115 nM |
| O=C(NO)c1ccc(Cn2cccc2)cc1 [Compound 4, 4-(1-Pyrrolylmethyl)-N-hydroxybenzamide] |  |  |  |  |  | activity against HDAC6 (in words) [1]: nanomolar activity; selectivity over HDAC1 (in words) [1]: high selectivity |
| O=C(NO)c1ccc(Cn2ccc3ccccc32)cc1 [Compound 5, 4-(1-Indolylmethyl)-N-hydroxybenzamide] |  |  |  |  |  | activity against HDAC6 (in words) [1]: nanomolar activity; selectivity over HDAC1 (in words) [1]: high selectivity |
| O=C(NO)c1ccc(CN2CCc3ccc(F)cc32)cc1 [Compound 11, 4-[(6-Fluoroindolin-1-yl)methyl]-N-hydroxybenzamide] | 1.05 | < 1 | 10.5 | 11.1 | 1 |  |

Continued, in another order:

| efflux ratio [3] | efflux ratio at 2 h [4] | Papp A→B at 2 h [5] [×10⁻⁶ cm/s] | Papp B→A at 2 h [5] [×10⁻⁶ cm/s] | Compound | concentration at which acetylated α-tubulin levels are elevated [2] [µM] | also measured |
| --- | --- | --- | --- | --- | --- | --- |
| 0.70 |  |  |  | O=C(NO)c1ccc(Cn2cccn2)cc1 [Compound 6, 4-(1-Pyrazolylmethyl)-N-hydroxybenzamide] | 10 | Papp(A−B) [3]: 7.35 10^−6, cm/s; Papp(B−A) [3]: 5.24 10^−6, cm/s |
| 0.63 | < 1 | 17.6 | 11 | CN(C)c1ccc(Cc2ccc(C(=O)NO)cc2)cc1 [Compound 7, 4-[4-(Dimethylamino)benzyl]-N-hydroxybenzamide] | 10 |  |
| 0.62 | < 1 | 9.14 | 5.54 | O=C(NO)c1ccc(CN2CCc3ccc(Cl)cc32)cc1 [Compound 10, 4-[(6-Chloroindolin-1-yl)methyl]-N-hydroxybenzamide] | 1 |  |
| 2.95 | > 2.5 | 0.66 | 2.05 | Cn1c(NCc2ccc(C(=O)NO)cc2)nc2ccccc21 [Compound 12, N-Hydroxy-4-[[(1-methyl-1H-benz[d]imidazol-2-yl)amino]-methyl]benzamide] |  |  |
